Data published in ChEMBL document CHEMBL1128743, “Synthesis of tight binding inhibitors and their action on the proprotein-processing enzyme furin” (J Med Chem, 1995).

Assays:
Furin = Furin (Homo sapiens, UniProt P09958); test: Inhibitory activity against furin
Serine protease 1 = Serine protease 1 (Homo sapiens, UniProt P07477); test: Inhibitory activity against trypsin
In short: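 Trypsin was tested in the furin buffer: 100 mM HEPES pH 7.5, 0.5% Triton X-100, 1 mM CaCl2, 1 mM 2-mercaptoethanol.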

[1] = biological target: Subtilisin Carlsberg (Bacillus licheniformis) (UniProt P00780); test: Inhibitory activity against subtilism Carlsberg; No inhibition
Subtilisin Carlsberg (Bacillus licheniformis), sequence (P00780 whole entry, looked up): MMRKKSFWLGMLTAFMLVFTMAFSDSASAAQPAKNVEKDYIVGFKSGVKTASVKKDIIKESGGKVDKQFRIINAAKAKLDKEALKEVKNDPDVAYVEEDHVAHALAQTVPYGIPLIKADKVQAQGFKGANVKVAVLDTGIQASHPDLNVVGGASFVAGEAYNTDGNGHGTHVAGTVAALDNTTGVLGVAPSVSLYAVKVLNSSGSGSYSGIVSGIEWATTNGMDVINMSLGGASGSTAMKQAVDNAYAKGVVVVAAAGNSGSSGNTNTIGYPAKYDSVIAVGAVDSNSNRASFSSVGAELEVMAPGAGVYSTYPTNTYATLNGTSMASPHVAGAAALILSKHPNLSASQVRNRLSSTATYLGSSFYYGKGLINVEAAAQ

Furin, sequence (P09958 whole entry): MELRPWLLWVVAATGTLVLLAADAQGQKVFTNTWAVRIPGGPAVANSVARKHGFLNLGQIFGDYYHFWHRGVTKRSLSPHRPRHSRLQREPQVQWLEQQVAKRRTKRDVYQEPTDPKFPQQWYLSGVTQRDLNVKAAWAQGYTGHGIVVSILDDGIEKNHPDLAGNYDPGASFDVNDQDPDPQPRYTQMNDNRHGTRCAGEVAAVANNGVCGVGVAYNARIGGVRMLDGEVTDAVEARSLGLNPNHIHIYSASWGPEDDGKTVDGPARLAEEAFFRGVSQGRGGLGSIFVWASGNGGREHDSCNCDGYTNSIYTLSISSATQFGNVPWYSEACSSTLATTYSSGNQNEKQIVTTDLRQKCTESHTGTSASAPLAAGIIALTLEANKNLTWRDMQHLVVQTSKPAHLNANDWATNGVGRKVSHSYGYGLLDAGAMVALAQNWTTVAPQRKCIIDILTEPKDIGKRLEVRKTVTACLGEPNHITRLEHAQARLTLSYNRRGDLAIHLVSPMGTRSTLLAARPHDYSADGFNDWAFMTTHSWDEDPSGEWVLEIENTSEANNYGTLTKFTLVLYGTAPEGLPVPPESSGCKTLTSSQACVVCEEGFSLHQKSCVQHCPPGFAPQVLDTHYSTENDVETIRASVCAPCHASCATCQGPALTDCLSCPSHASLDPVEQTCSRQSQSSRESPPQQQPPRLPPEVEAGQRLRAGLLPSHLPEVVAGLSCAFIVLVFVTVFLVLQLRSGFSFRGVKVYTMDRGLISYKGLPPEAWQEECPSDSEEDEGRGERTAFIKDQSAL
Serine protease 1, sequence (P07477 whole entry): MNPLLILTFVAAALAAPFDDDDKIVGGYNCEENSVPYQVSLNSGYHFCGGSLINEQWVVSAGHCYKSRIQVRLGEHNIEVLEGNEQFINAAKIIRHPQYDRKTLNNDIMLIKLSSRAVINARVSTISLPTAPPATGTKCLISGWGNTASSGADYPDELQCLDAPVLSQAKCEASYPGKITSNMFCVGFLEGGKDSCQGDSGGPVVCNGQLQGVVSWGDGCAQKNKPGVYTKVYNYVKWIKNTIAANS

Structure (SMILES)	Ki (Furin) [nM]	Ki (Serine protease 1) [µM]	Ki [1]
CCCCCCCCCCN[C@@H](CCCN=C(N)N)C(=O)N[C@H](C(=O)N[C@@H](CCCCN)C(=O)N[C@@H](CCCN=C(N)N)C(=O)CCC(=O)OC)C(C)C	240		
CCCCCCCCCCN[C@@H](CCCN=C(N)N)C(=O)N[C@H](C(=O)N[C@@H](CCCCN)C(=O)N[C@@H](CCCN=C(N)N)C(=O)CN[C@@H](C)C(=O)N[C@H](C(=O)NCC(N)=O)C(C)C)C(C)C	3.4		
COC(=O)[C@@H](CC(C)C)NC(=O)CNC(=O)[C@H](NC(=O)CCC(=O)[C@H](CCCN=C(N)N)NC(=O)[C@H](CCCCN)NC(=O)[C@@H](NC(=O)[C@H](CCCN=C(N)N)NC(C)=O)C(C)C)C(C)C	350		
CCCCCCCCCCN[C@@H](CCCNC(=N)N)C(=O)N[C@H](C(=O)N[C@@H](CCCCN)C(=O)N[C@@H](CCCNC(=N)N)C(=O)CN[C@@H](C)C(=O)N[C@H](C(=O)NCC(=O)OC)C(C)C)C(C)C		1.9	
CCCCCCCCCCN[C@@H](CCCN=C(N)N)C(=O)N[C@H](C(=O)N[C@@H](CCCCN)C(=O)N[C@H](CCCN=C(N)N)C(=O)CN[C@@H](C)C(=O)N[C@H](C(=O)NCC(N)=O)C(C)C)C(C)C	26		
CCCCCCCCCCN[C@@H](CCCN=C(N)N)C(=O)N[C@H](C(=O)N[C@@H](CCCCN)C(=O)N[C@@H](CCCN=C(N)N)C(=O)CCC(=O)N[C@@H](C(=O)NCC(=O)N[C@H](CC(C)C)C(=O)OC)C(C)C)C(C)C	330	20.9	Not Active
